Common to all, as to type: functional
The test system of assay [1] is Micrococcus luteus. In words: Antimicrobial activity against Micrococcus luteus at 1 mg/ml incubated for 20 to 30 mins followed by incubation for 24 hrs at 37 degC by agar plate method. The method, boiled down: (§1)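 Agar well diffusion on nutrient agar. Plates swabbed with 60 µL inoculum; 8 mm wells loaded with 100 µL of compound at 1.0 mg/mL. Held 20–30 min at 4 °C for diffusion, then 24 h at 37 °C. Inhibition zone diameter read in mm. Triplicate.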

The subject of assay [2] is Staphylococcus aureus. The assay can be described thus: Antimicrobial activity against Staphylococcus aureus at 1 mg/ml incubated for 20 to 30 mins followed by incubation for 24 hrs at 37 degC by agar plate method. An outline of the steps: as §1
In assay [3] the test system is Salmonella typhi. In words: Antimicrobial activity against Salmonella typhi at 1 mg/ml incubated for 20 to 30 mins followed by incubation for 24 hrs at 37 degC by agar plate method. The following applies: for diameter of the inhibition zone (DIZ): Salmonella enterica subsp. enterica serovar Typhi. An outline of the steps:
(§2)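 Agar well diffusion on nutrient agar. Plates swabbed with 60 µL inoculum, 8 mm wells loaded with 100 µL sample at 1.0 mg/mL, streptomycin standard and control in separate wells. Plates held 20–30 min at 4 °C for diffusion, then 24 h at 37 °C. Zone diameter read in mm; triplicate.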

For assay [4], the system named is Salmonella paratyphi. In words: Antimicrobial activity against Salmonella paratyphi at 1 mg/ml incubated for 20 to 30 mins followed by incubation for 24 hrs at 37 degC by agar plate method. The following applies: for diameter of the inhibition zone (DIZ): Salmonella enterica subsp. enterica serovar Paratyphi A. The method, boiled down:
as §2

In assay [5] the test system is Micrococcus luteus. The assay can be described thus: Antimicrobial activity against Micrococcus luteus incubated for 12 to 16 hrs by tube dilution method. An outline of the steps: (§3)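 Tube dilution, serial from 500 to 1.9 µg/mL, plus drug-free control tube. Each tube inoculated with 1 mL culture at OD 0.2, incubated 37 °C for 12–16 h. MIC is the lowest concentration with no growth by turbidity. MBC is found by plating each tube on nutrient agar: the lowest concentration at which all cells are killed.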

In assay [6] the test system is Micrococcus luteus. The assay can be described thus: Antimicrobial activity against Micrococcus luteus incubated for 12 to 16 hrs followed by plating in nutrient agar by tube dilution method. The method, boiled down:
as §3

The test system of assay [7] is Salmonella typhi. The assay can be described thus: Antimicrobial activity against Salmonella typhi incubated for 12 to 16 hrs by tube dilution method. An outline of the steps: (§4)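 Broth tube dilution, two-fold serial dilutions from 500 to 1.9 µg/mL plus a drug-free control tube. Each tube inoculated with 1 mL culture at OD 0.2 (~McFarland standard), 37 °C for 12-16 h. Turbidity compared with the control tube. MIC is the lowest concentration giving complete growth inhibition.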

Assay [8] has as its system Salmonella typhi. In words: Antimicrobial activity against Salmonella typhi incubated for 12 to 16 hrs followed by plating in nutrient agar by tube dilution method. The method, boiled down:
(§5)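 After 12-16 h at 37 °C in tube dilution (500 to 1.9 µg/mL; 1 mL inoculum at OD 0.2), the culture from each tube was plated on nutrient agar. MBC is the concentration at which cells are completely killed.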

Assay [9] concerns Salmonella paratyphi. In words: Antimicrobial activity against Salmonella paratyphi incubated for 12 to 16 hrs by tube dilution method. The method, boiled down: as §4
Assay [10] has as its system Salmonella paratyphi. The assay can be described thus: Antimicrobial activity against Salmonella paratyphi incubated for 12 to 16 hrs followed by plating in nutrient agar by tube dilution method. The method, boiled down: as §5
Assay [11] is described as follows: Anti-inflammatory activity at 50 ug/ml using bovine serum albumin and egg albumin proteins incubated at 37 degC for 20 mins and then heated to 95 degC for 20 mins by UV-visible Spectrophotometry based protein denaturation method. The method, boiled down: (§6)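 Albumin (bovine serum or egg) at 1% in 50 mM sodium phosphate buffer pH 6.4. Mixture is 0.1 ml test sample (1 mg/ml) plus 0.2 ml albumin, made to 5 ml with buffer. Held 37 °C for 20 min, then 95 °C for 20 min. Cooled to room temperature, turbidity read at 660 nm. % inhibition = (Abs control − Abs sample)/Abs control × 100. Triplicate, averaged.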

A short description of assay [12]: Anti-inflammatory activity at 100 ug/ml using bovine serum albumin and egg albumin proteins incubated at 37 degC for 20 mins and then heated to 95 degC for 20 mins by UV-visible Spectrophotometry based protein denaturation method. The method, boiled down:
as §6

Assay [13] is described as follows: Anti-inflammatory activity using bovine serum albumin and egg albumin proteins incubated at 37 degC for 20 mins and then heated to 95 degC for 20 mins by UV-visible Spectrophotometry based protein denaturation method. The method, boiled down:
as §6

Setting [14] is: Salmonella enterica subsp. enterica serovar Typhi.
Setting [15] is: Salmonella enterica subsp. enterica serovar Paratyphi A.
[16] abbreviates: Salmonella enterica, read-out: DIZ.

By MIC is commonly meant the lowest concentration found to suppress growth. The term MBC denotes the smallest concentration meeting the test's criterion for killing. What is called inhibition is the share of the control response that was lost under treatment. In general, IC50 refers to the concentration that gives 50% inhibition.

SMILES strings stand for the structures. Converted amounts (≈) assume the structure as drawn. The source made the active and inactive calls.

In the case of `Brc1ccc(-c2cn(Cc3cn(-c4ccccc4)nc3-c3ccccc3)nn2)cc1`, the “diameter of the inhibition zone (DIZ)” value in assay [1], in assay [2], in assay [3] and in assay [4] was “inactive” throughout. The MIC result in [5], in assay [7] (setting [14]) and in assay [9] (setting [15]) was “inactive” in each case. Moreover, the MBC entry in assay [6], in [8] (setting [14]) and in [10] (setting [15]) was “inactive” in each case. In addition, the inhibition result in assay [11] and in assay [12] was “inactive” each time. Also, the IC50 entry in [13] is “Not Active”.
Turning to `COC(=O)c1nnn(Cc2cn(-c3ccccc3)nc2-c2ccc(OC)cc2)c1C(=O)OC`, the “diameter of the inhibition zone (DIZ)” value in assay [1], in assay [2], in assay [3] and in assay [4] was “inactive” each time. For the same molecule, the MIC result in [5], in [7] (setting [14]) and in assay [9] (setting [15]) was “inactive” throughout. Moreover, the MBC result in [6], in assay [8] (setting [14]) and in assay [10] (setting [15]) was “inactive” in each case. The inhibition result in [11] and in assay [12] was “inactive” in each case. For the same molecule, the IC50 entry in assay [13] is recorded as “Not Active”.
`CCOC(=O)c1nnn(Cc2cn(-c3ccccc3)nc2-c2ccccc2)c1C(=O)OCC`: the “diameter of the inhibition zone (DIZ)” value in [1], in assay [2], in assay [3] and in assay [4] was “inactive” throughout. In addition, the MIC result in [5], in assay [7] (setting [14]) and in [9] (setting [15]) was “inactive” in each case. The MBC entry in assay [6], in assay [8] (setting [14]) and in assay [10] (setting [15]) was “inactive” throughout. The inhibition entry in assay [11] and in assay [12] was “inactive” throughout. Also, the IC50 entry in assay [13] is reported as “Not Active”.
For the molecule `Cc1ccc(-c2nn(-c3ccccc3)cc2Cn2cc(-c3ccccc3)nn2)cc1`, the “diameter of the inhibition zone (DIZ)” value in [1], in assay [2], in [3] and in assay [4] was “inactive” in each case. The MIC entry in [5], in [7] (setting [14]) and in assay [9] (setting [15]) was “inactive” throughout. In addition, the MBC entry in [6], in assay [8] (setting [14]) and in assay [10] (setting [15]) was “inactive” each time. Besides, the inhibition result in assay [11] and in [12] was “inactive” in each case. For the same molecule, in assay [13], the half-inhibitory concentration (IC50) result was “Not Active”.
On to `CN[C@@H]1[C@H](O[C@H]2[C@H](O[C@H]3[C@H](O)[C@@H](O)[C@H](N=C(N)N)[C@@H](O)[C@@H]3N=C(N)N)O[C@@H](C)[C@]2(O)C=O)O[C@@H](CO)[C@H](O)[C@H]1O` [STREPTOMYCIN], for which the zone of inhibition at 1000 µg/mL turned out to be 22.5 mm in assay [1] (read-out: DIZ), 20.3 mm in assay [2] (read-out: DIZ), 27 mm in assay [3] (setting [16]) and 30 mm in [4] (setting [16]). The MIC in assay [5], in [7] (Salmonella enterica) and in assay [9] (Salmonella enterica) was 6.25 µg/mL (≈ 10.7 µM) each time. In addition, the minimal bactericidal concentration (MBC) in assay [6], in [8] (Salmonella enterica) and in assay [10] (Salmonella enterica) was 6.25 µg/mL (≈ 10.7 µM) in each case.
In the case of `O=C([O-])Cc1ccccc1Nc1c(Cl)cccc1Cl.[Na+]` [DICLOFENAC SODIUM], the inhibition in assay [11] is 66.4%; in assay [12] it was 93.1%. For the same molecule, in [13], the IC50 turned out to be 53.7 µg/mL.

Values taken from ChEMBL document CHEMBL4177578, “Synthesis, pharmacological activities and molecular docking studies of pyrazolyltriazoles as anti-bacterial and anti-inflammatory agents” (Bioorg Med Chem, 2017).
